Here are results for 33 molecules from ChEMBL document CHEMBL2034940, “Synthesis of N6-alkyl(aryl)-2-alkyl(aryl)thioadenosines as antiplatelet agents” (Eur J Med Chem, 2012).

pIC50: −log10 of the molar value.

The subject of test [1] is Platelet. Kind of test: Inhibition of ADP-induced platelet aggregation in human platelet rich plasma incubated 1 min prior ADP induction measured after 3 mins by Born's method using aggregometer. It is filed as functional, cell-free. The settings on record: for pIC50: Homo sapiens, Platelet, Plasma. In short, it runs like this:
(§1)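 Citrated (3.8% sodium citrate, 1:9) venous blood from healthy donors free of aspirin/NSAIDs for at least 14 days. PRP prepared by centrifugation, with PPP as the baseline blank. Compound in DMSO (below 0.5% final) added to 500 µL PRP 1 min before 10 µM ADP (final), at 37 °C. Aggregation is the maximum tracing height over at least 3 min, expressed as % inhibition versus vehicle. IC50 comes from non-linear regression, mean ± S.E.M., n = 3.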

Test [2] has as its system Platelet. Briefly: Inhibition of ADP-induced platelet aggregation in human platelet rich plasma assessed as platelet aggregation at 300 uM incubated 1 min prior ADP induction measured after 3 mins by Born's method using aggregometry relative to control. Type of test: functional. More on the design: scale not given: the % may be the effect or the level left. The procedure, abridged: (§2)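 Human citrated PRP from drug-free healthy donors, with PPP as the blank, in an aggregometer at 37 °C. Compound added at 300 µM final in DMSO (below 0.5%) for 1 min, then 10 µM ADP final. Maximum aggregation tracing height read over at least 3 min and compared with the DMSO vehicle control.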

The subject of test [3] is Platelet. Kind of test: Inhibition of ADP-induced platelet aggregation in human platelet rich plasma at 300 uM incubated 1 min prior ADP induction measured after 3 mins by Born's method using aggregometer relative to control. Type of test: functional. In short, it runs like this:
as §2

Test [4] concerns Platelet. Briefly: Inhibition of arachidonic acid-induced platelet aggregation in human platelet rich plasma incubated 1 min prior arachidonic acid induction measured after 3 mins by Born's method using aggregometer. Type of test: functional, cell-free. The note with it: for pIC50: Homo sapiens, Platelet, Plasma. In short, it runs like this: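 Citrated PRP from healthy volunteers free of aspirin/NSAIDs for at least 14 days, with PPP as the baseline blank. Compound in DMSO (below 0.5% final) preincubated 1 min in 500 µL PRP at 37 °C, then 0.5 mM arachidonic acid (final) added. Maximum aggregation height over at least 3 min gives % inhibition versus vehicle. IC50 by non-linear regression, mean ± S.E.M. of 3 experiments.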

The subject of test [5] is Platelet. Kind of test: Inhibition of ADP-induced platelet aggregation in human platelet rich plasma. Type of test: functional, cell-free. The procedure, abridged: as §1

For `CCSc1nc(NCc2ccccc2)c2ncn([C@@H]3O[C@H](CO)[C@@H](O)[C@H]3O)c2n1`, the “inhibition (INH)” value in the test with Platelet [1] is given as >50%. With `CCCCCCNc1nc(SCC)nc2c1ncn2[C@@H]1O[C@H](CO)[C@@H](O)[C@H]1O`, the Activity with Platelet [2] amounted to 57%. For the same molecule, in the test on Platelet [3], the inhibition at 300 µM was < 50%.

Turning to `CCCCCCNc1nc(SCCC)nc2c1ncn2[C@@H]1O[C@H](CO)[C@@H](O)[C@H]1O`, the “inhibition (INH)” value in the test on Platelet [1] is >50%. For `CCCCCCNc1nc(SCCCC)nc2c1ncn2[C@@H]1O[C@H](CO)[C@@H](O)[C@H]1O`, the Activity in the test with Platelet [2] came to 66%. In the test with Platelet [3], the inhibition at 300 µM was < 50%. `CCSc1nc(NC2CCCCC2)c2ncn([C@@H]3O[C@H](CO)[C@@H](O)[C@H]3O)c2n1`: in the test with Platelet [1], the “inhibition (INH)” value was >50%.

In the case of `CCCSc1nc(NC2CCCCC2)c2ncn([C@@H]3O[C@H](CO)[C@@H](O)[C@H]3O)c2n1`, the “inhibition (INH)” value in the test on Platelet [1] is on record as >50%.

For `CC(C)Sc1nc(NC2CCCCC2)c2ncn([C@@H]3O[C@H](CO)[C@@H](O)[C@H]3O)c2n1`, the “inhibition (INH)” value in the test on Platelet [1] was >50%. Regarding `CCCCSc1nc(NC2CCCCC2)c2ncn([C@@H]3O[C@H](CO)[C@@H](O)[C@H]3O)c2n1`, in the test with Platelet [1], the “inhibition (INH)” value is >50% and the negative logarithm of the IC50 (pIC50) is 4.08. For `CCCCN(CCCC)c1nc(SCC)nc2c1ncn2[C@@H]1O[C@H](CO)[C@@H](O)[C@H]1O`, in the test on Platelet [2], the Activity worked out at 77%. Further, the inhibition at 300 µM in the test with Platelet [3] is < 50%.

Regarding `CSc1nc(NCc2ccccc2)c2ncn([C@@H]3O[C@H](CO)[C@@H](O)[C@H]3O)c2n1`, the Activity in the test on Platelet [2] was found to be 52%. Further, the inhibition at 300 µM with Platelet [3] was < 50%.

`CCCSc1nc(NCc2ccccc2)c2ncn([C@@H]3O[C@H](CO)[C@@H](O)[C@H]3O)c2n1`: in the test on Platelet [1], the “inhibition (INH)” value is on record as >50%. The same measure, in the same setting: for `CCCCSc1nc(NCc2ccccc2)c2ncn([C@@H]3O[C@H](CO)[C@@H](O)[C@H]3O)c2n1` the value was >50%. Take `CSc1nc(NCc2ccc(C)cc2)c2ncn([C@@H]3O[C@H](CO)[C@@H](O)[C@H]3O)c2n1`: in the test on Platelet [2], the Activity is on record as 77%. Besides, in the test on Platelet [3], the inhibition at 300 µM was < 50%. `CCSc1nc(NCc2ccc(C)cc2)c2ncn([C@@H]3O[C@H](CO)[C@@H](O)[C@H]3O)c2n1`: the Activity in the test on Platelet [2] is recorded as 88%. Also, the inhibition at 300 µM in the test with Platelet [3] is < 50%. Regarding `COc1ccc(CNc2nc(SC)nc3c2ncn3[C@@H]2O[C@H](CO)[C@@H](O)[C@H]2O)cc1`, the Activity in the test on Platelet [2] amounted to 69%. Besides, the inhibition at 300 µM with Platelet [3] was < 50%. Regarding `CCSc1nc(NCc2ccc(OC)cc2)c2ncn([C@@H]3O[C@H](CO)[C@@H](O)[C@H]3O)c2n1`, the Activity with Platelet [2] was determined as 74%. Moreover, in the test with Platelet [3], the inhibition at 300 µM was < 50%. For the molecule `CCCSc1nc(NCc2ccc(OC)cc2)c2ncn([C@@H]3O[C@H](CO)[C@@H](O)[C@H]3O)c2n1`, the “inhibition (INH)” value with Platelet [1] is >50%. For `CSc1nc(NCCc2ccccc2)c2ncn([C@@H]3O[C@H](CO)[C@@H](O)[C@H]3O)c2n1`, in the test with Platelet [4], the “inhibition (INH)” value is recorded as >50% and the pIC50 was 5.52. Also, in the test with Platelet [1], the “inhibition (INH)” value is given as >50% and the pIC50 was 4.44. As to `CCSc1nc(NCCc2ccccc2)c2ncn([C@@H]3O[C@H](CO)[C@@H](O)[C@H]3O)c2n1`, in the test with Platelet [4], the “inhibition (INH)” value is >50% and the negative logarithm of the IC50 (pIC50) was 4.52. For the same molecule, in the test with Platelet [1], the “inhibition (INH)” value was >50% and the pIC50 was 4.54. For `CCCSc1nc(NCCc2ccccc2)c2ncn([C@@H]3O[C@H](CO)[C@@H](O)[C@H]3O)c2n1`, the “inhibition (INH)” value with Platelet [4] and in the test on Platelet [1] was >50% each time. The negative-log IC50 (pIC50) in the test with Platelet [4] is 4.36; in the test on Platelet [1], 4.28. Take `CCCCSc1nc(NCCc2ccccc2)c2ncn([C@@H]3O[C@H](CO)[C@@H](O)[C@H]3O)c2n1`: in the test with Platelet [4], the inhibition (INH) was < 50%. For the same molecule, in the test with Platelet [1], the “inhibition (INH)” value is reported as >50% and the pIC50 was 4.23.

For the molecule `OC[C@H]1O[C@@H](n2cnc3c(NCCc4ccccc4)nc(Sc4ccccc4)nc32)[C@H](O)[C@@H]1O`, the Activity in the test on Platelet [2] was 57%. Also, the inhibition at 300 µM with Platelet [3] is < 50%. Take `OC[C@H]1O[C@@H](n2cnc3c(NCCc4ccccc4)nc(SCc4ccccc4)nc32)[C@H](O)[C@@H]1O`: the Activity with Platelet [2] is recorded as 57%. The inhibition at 300 µM with Platelet [3] is < 50%. As for `COc1ccc(CCNc2nc(SC)nc3c2ncn3[C@@H]2O[C@H](CO)[C@@H](O)[C@H]2O)cc1`, the “inhibition (INH)” value in the test with Platelet [1] was >50%. As to `CCSc1nc(NCCc2ccc(OC)cc2)c2ncn([C@@H]3O[C@H](CO)[C@@H](O)[C@H]3O)c2n1`, in the test with Platelet [1], the “inhibition (INH)” value is listed as >50% and the pIC50 is 4.05. Regarding `CCCSc1nc(NCCc2ccc(OC)cc2)c2ncn([C@@H]3O[C@H](CO)[C@@H](O)[C@H]3O)c2n1`, the “inhibition (INH)” value with Platelet [1] is given as >50%. `CCCCSc1nc(NCCc2ccc(OC)cc2)c2ncn([C@@H]3O[C@H](CO)[C@@H](O)[C@H]3O)c2n1`: in the test on Platelet [1], the “inhibition (INH)” value is on record as >50% and the negative-log IC50 (pIC50) was 4.03. In the case of `COc1cccc(CCNc2nc(SC)nc3c2ncn3[C@@H]2O[C@H](CO)[C@@H](O)[C@H]2O)c1`, the Activity in the test on Platelet [2] was determined as 71%. Also, the inhibition at 300 µM with Platelet [3] is < 50%. For the molecule `CCSc1nc(NCCc2cccc(OC)c2)c2ncn([C@@H]3O[C@H](CO)[C@@H](O)[C@H]3O)c2n1`, in the test with Platelet [4], the inhibition (INH) was < 50%. In the test on Platelet [1], the “inhibition (INH)” value is on record as >50% and the pIC50 is 4.42. For the molecule `CCCSc1nc(NCCc2cccc(OC)c2)c2ncn([C@@H]3O[C@H](CO)[C@@H](O)[C@H]3O)c2n1`, in the test with Platelet [1], the “inhibition (INH)” value is listed as >50% and the pIC50 was 4.16. As to `CCCCSc1nc(NCCc2cccc(OC)c2)c2ncn([C@@H]3O[C@H](CO)[C@@H](O)[C@H]3O)c2n1`, the Activity with Platelet [2] was determined as 85%. For the same molecule, in the test on Platelet [3], the inhibition at 300 µM was < 50%.

Take `CCSc1nc(NC(C)c2ccccc2)c2ncn([C@@H]3O[C@H](CO)[C@@H](O)[C@H]3O)c2n1` (some centres not stated): the “inhibition (INH)” value with Platelet [1] was >50%.

In the case of `CSCCNc1nc(SCCC(F)(F)F)nc2c1ncn2[C@@H]1O[C@H](COP(=O)(O)OP(=O)(O)C(Cl)(Cl)P(=O)(O)O)[C@@H](O)[C@H]1O` [CANGRELOR TETRASODIUM], the negative-log IC50 (pIC50) with Platelet [5] was 9.40.
